Measured values gathered from unrelated publications.
CDK4 with cyclin D3: Cyclin-dependent kinase 4, with cyclin D3 (CDK4, Homo sapiens, UniProt P11802)
CDK4 with cyclin D1: Cyclin-dependent kinase 4, with cyclin D1 (CDK4, Homo sapiens, UniProt P11802)
CDK4: Cyclin-dependent kinase 4 (CDK4, Homo sapiens, UniProt P11802)

C[C@@H]1CCN(C(=O)CC#N)C[C@@H]1N(C)c1ncnc2[nH]ccc12  remaining signal (CDK4 with cyclin D3; cell-free assay, inhibitor; 0.5 µM): 99.9%
COc1ccc2cc(OCC3(C(=O)O)CN(C(=O)c4ccc(F)cc4)C3)ccc2c1  remaining binding (CDK4 with cyclin D3; cell-free assay, competition with immobilised ligand; 1 µM): 100%
CN(c1nccc(-c2cnn3ncccc23)n1)C1CC1  remaining binding (CDK4 with cyclin D1; binding; 1 µM): 100%
COc1cc(-c2cn(C3CCc4c(F)cccc4N(CC(F)(F)F)C3=O)nn2)ccc1-n1cnc(C)c1 (centres unmarked)  remaining binding (CDK4 with cyclin D3; cell-free assay, competition with immobilised ligand; 1 µM): 100%
Cc1cnc(NC2CCOCC2)nc1-n1cnc(C(=O)NC(CN)c2cc(F)cc(Cl)c2)c1 (centres unmarked)  remaining activity (CDK4 with cyclin D3; enzyme activity, inhibitor, radiometric; 1 µM): 6%
O=C(c1ccc(Cl)c(Cl)c1)[C@H]1Cc2c(cc([N+](=O)[O-])cc2[N+](=O)[O-])[C@@H](O)[C@@]12C(=O)Nc1ccccc12  inhibition (CDK4; cell-free assay, inhibitor, TR-FRET; 1 µM): 35.6%
O=C1Nc2ccc(Cl)cc2C1=Cc1cc(Cl)c(O)c(Cl)c1  remaining signal (CDK4 with cyclin D3; cell-free assay; 0.5 µM): 94.8%
O=C(NC[C@@H]1[C@H]2CN(C(=O)OCc3cc(C(F)(F)F)cc(C(F)(F)F)c3)C[C@@H]12)c1ccc2[nH]nnc2c1  remaining binding (CDK4 with cyclin D1; cell-free assay, competition with immobilised ligand; 1 µM): 100%
COc1ccnn2ncc(-c3ccnc(N(C)C)n3)c12  remaining binding (CDK4 with cyclin D3; binding; 1 µM): 69%
Nc1ncnc2occ(-c3ccc(NC(=O)Nc4cc(C(F)(F)F)ccc4F)cc3)c12  remaining signal (CDK4 with cyclin D1; cell-free assay, inhibitor; 20 µM): 17%
CS(=O)(=O)CCNCc1ccc(-c2ccc3ncnc(Nc4ccc(OCc5cccc(F)c5)c(Cl)c4)c3c2)o1  remaining signal (CDK4 with cyclin D1; cell-free assay; 0.5 µM): 94.8%
O=C(NCc1ncc(C(F)(F)F)cc1Cl)c1ccc2c(c1)C1(CCS(=O)(=O)CC1)[C@H](C1CC1)N2S(=O)(=O)c1ccc(F)cc1  remaining binding (CDK4 with cyclin D3; cell-free assay, competition with immobilised ligand; 1 µM): 88%
CCN(CC)CCNC(=O)c1c(C)[nH]c(/C=C2\C(=O)Nc3ccc(F)cc32)c1C  remaining signal (CDK4 with cyclin D3; cell-free assay; 0.5 µM): 93%
COc1cc(Cl)c(C(=O)N[C@@H](CN[C@H]2CC[C@@H](N)CC2)Cc2ccc(C#N)cc2)cc1-c1ccc(CN[C@H](C)c2ccc(C)cc2)o1  remaining activity (CDK4 with cyclin D3; enzyme activity, inhibitor; 1 µM): 103%
O=C(c1ccccc1F)[C@H]1Cc2c(cc([N+](=O)[O-])cc2[N+](=O)[O-])[C@H](O)[C@]12C(=O)Nc1ccccc12  inhibition (CDK4; cell-free assay, inhibitor, TR-FRET; 1 µM): 29.3%
COc1cccc(CNC(=O)c2nc3scc(COCc4ccc(C(=O)O)cc4)c3c(=O)[nH]2)c1  remaining binding (CDK4 with cyclin D3; cell-free assay, competition with immobilised ligand; 1 µM): 91.1%
O=C(Nc1cnn(-c2csc(C(=O)NC3COC3)c2)c1)Nc1c(F)cccc1Cl  remaining activity (CDK4 with cyclin D1; enzyme activity, inhibitor; 5 µM): 90.3%
O=C(O)[C@@H]1[C@@H](Cn2nnc3ccccc3c2=O)CC[C@H]1C(=O)c1ccc(OCCC2CCOCC2)cc1  remaining binding (CDK4 with cyclin D3; cell-free assay, competition with immobilised ligand; 1 µM): 83%
F[C@@H]1CCN(c2nccc(-c3cnn4ncccc34)n2)C1  remaining binding (CDK4 with cyclin D1; binding; 1 µM): 100%
O=C(c1ccc(F)cc1)[C@H]1Cc2c(cc([N+](=O)[O-])cc2[N+](=O)[O-])[C@@H](O)[C@@]12C(=O)Nc1ccccc12  inhibition (CDK4; cell-free assay, inhibitor, TR-FRET; 1 µM): 48.2%
